In ChEMBL document CHEMBL1212864, “Synthesis of novel 3,5-diaryl pyrazole derivatives using combinatorial chemistry as inhibitors of tyrosinase as well as potent anticancer, anti-inflammatory agents” (Bioorg Med Chem, 2010):

Key:
NCI-H460 [1] = test: Anticancer activity against human H460 cells at 10 uM after 24 hrs; assay type: functional
Tyrosinase [2] = target: T1, Tyrosinase (Agaricus bisporus, UniProt O42713); test: Inhibition of mashroom tyrosinase assessed as oxidation of L-DOPA
T1 sequence (O42713 whole entry): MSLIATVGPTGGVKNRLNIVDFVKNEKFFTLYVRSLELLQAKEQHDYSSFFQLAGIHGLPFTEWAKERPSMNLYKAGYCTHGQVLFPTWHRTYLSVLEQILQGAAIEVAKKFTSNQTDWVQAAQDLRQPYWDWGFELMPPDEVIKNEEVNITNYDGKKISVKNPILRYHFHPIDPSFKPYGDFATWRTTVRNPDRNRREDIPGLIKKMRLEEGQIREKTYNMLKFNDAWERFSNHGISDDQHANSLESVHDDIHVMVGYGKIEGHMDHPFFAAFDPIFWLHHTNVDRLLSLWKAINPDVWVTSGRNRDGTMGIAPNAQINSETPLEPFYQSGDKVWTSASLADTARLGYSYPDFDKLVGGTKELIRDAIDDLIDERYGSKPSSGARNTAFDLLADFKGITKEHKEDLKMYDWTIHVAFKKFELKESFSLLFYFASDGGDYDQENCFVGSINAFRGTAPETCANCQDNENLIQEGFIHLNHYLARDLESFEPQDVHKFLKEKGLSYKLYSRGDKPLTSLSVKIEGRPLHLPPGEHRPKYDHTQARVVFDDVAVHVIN
Summary of the method: (§1)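 Mushroom tyrosinase diphenolase activity (L-DOPA substrate) or monophenolase activity (L-tyrosine substrate) in 0.25 M phosphate buffer, pH 6.8, at 30 °C. Samples were first dissolved in DMSO. Dopachrome formation was followed spectrophotometrically at 475 nm.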

THP-1 [3] = test: Antiinflammatory activity against human THP1 cells assessed as inhibition of LPS-induced TNFalpha release at 10 uM after 24 hrs; assay type: functional; conditions: THP-1, 24 h
Summary of the method: (§2)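 Human THP-1 cells were grown in RPMI 1640 with 10% FBS, penicillin and streptomycin, then differentiated with PMA. Test agents in 0.5% DMSO were preincubated with cells for 30 min at 37 °C before E. coli 0127:B8 LPS was added. Cytokine release was measured by the manufacturer's (BD Biosciences) method and expressed as percent inhibition versus control; IC50 values came from nonlinear regression.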

MCF7 [4] = test: Anticancer activity against human MCF7 cells at 10 uM after 24 hrs; assay type: functional
HL-60 [5] = test: Anticancer activity against human HL60 cells at 10 uM after 24 hrs; assay type: functional
THP-1 [6] = test: Antiinflammatory activity against human THP1 cells assessed as inhibition of LPS-induced IL6 release at 10 uM after 24 hrs; assay type: functional; conditions: THP-1, 24 h; summary of the method: as §2
Tyrosinase [7] = target: T1, Tyrosinase; test: Inhibition of mashroom tyrosinase; summary of the method: as §1
HCT-116 [8] = test: Anticancer activity against human HCT116 cells at 10 uM after 24 hrs; assay type: functional
PC-3 [9] = test: Anticancer activity against human PC3 cells at 10 uM after 24 hrs; assay type: functional
NCI-H460 [10] = test: Anticancer activity against human H460 cells at 0.5 uM after 24 hrs; assay type: functional
PC-3 [11] = test: Anticancer activity against human PC3 cells at 0.5 uM after 24 hrs; assay type: functional
HCT-116 [12] = test: Anticancer activity against human HCT116 cells at 0.5 uM after 24 hrs; assay type: functional
HL-60 [13] = test: Anticancer activity against human HL60 cells at 0.5 uM after 24 hrs; assay type: functional
MCF7 [14] = test: Anticancer activity against human MCF7 cells at 0.5 uM after 24 hrs; assay type: functional
THP-1 [15] = test: Antiinflammatory activity against human THP1 cells assessed as inhibition of LPS-induced TNFalpha release at 1 uM after 24 hrs; assay type: functional; parameters: scale not given: the % may be the effect or the level left; summary of the method: as §2
THP-1 [16] = test: Antiinflammatory activity against human THP1 cells assessed as inhibition of LPS-induced IL6 release at 1 uM after 24 hrs; assay type: functional; parameters: scale not given: the % may be the effect or the level left; summary of the method: as §2
[17] = Cytotoxicity against […] at 1 uM; assay type: cell-based
Summary of the method: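 Cytotoxicity was measured with the CCK-8 kit in PMA-differentiated THP-1 cells at the same time as the LPS-induced cytokine release assay. Test agents were given in 0.5% DMSO with a 30 min preincubation at 37 °C before LPS.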

| SMILES | Activity (NCI-H460 [1]) [%] | IC50 (Tyrosinase [2]) [µM] | Ki (Tyrosinase [2]) [µM] | inhibition at 10 µM (THP-1 [3]) [%] | Activity (MCF7 [4]) [%] | Activity (HL-60 [5]) [%] | inhibition at 10 µM (THP-1 [6]) [%] | IC50 (Tyrosinase [7]) [µM] | Ki (Tyrosinase [7]) [µM] | Activity (HCT-116 [8]) [%] | Activity (PC-3 [9]) [%] | Activity (NCI-H460 [10]) [%] | Activity (PC-3 [11]) [%] | Activity (HCT-116 [12]) [%] | Activity (HL-60 [13]) [%] | Activity (MCF7 [14]) [%] | Activity (THP-1 [15]) [%] | Activity (THP-1 [16]) [%] | Activity [17] [%] |
| --- | --- | --- | --- | --- | --- | --- | --- | --- | --- | --- | --- | --- | --- | --- | --- | --- | --- | --- | --- |
| COc1cc(OC)c(C2CCN(C)C2CO)c(O)c1-c1cc(-c2ccccc2Cl)[nH]n1 (centres undefined) | 69 | 29.4 | 11.8 | 24 | 63 | 67 | 47 | 22.8 | 10.6 | 73 | 69 | – | – | – | – | – | – | – | – |
| COc1cc(OC)c(C2CCN(C)C2CO)c(O)c1-c1cc(-c2ccccc2Br)[nH]n1 (centres undefined) | 53 | – | – | 19 | 55 | 62 | 39 | – | – | 61 | 51 | – | – | – | – | – | – | – | – |
| COc1cc(OC)c(C2CCN(C)C2CO)c(O)c1-c1cc(-c2ccc(Cl)cc2Cl)[nH]n1 (centres undefined) | 61 | – | – | 18 | 58 | 59 | 41 | – | – | 59 | 63 | – | – | – | – | – | – | – | – |
| COc1cc(OC)c(C2CCN(C)C2CO)c(O)c1-c1cc(-c2ccc([N+](=O)[O-])cc2Cl)[nH]n1 (centres undefined) | 65 | 21.5 | 14.6 | 21 | 61 | 63 | 42 | 17.8 | 9.85 | 67 | 65 | – | – | – | – | – | – | – | – |
| COc1cc(OC)c(C2CCN(C)C2CO)c(O)c1-c1cc(-c2ccccc2F)[nH]n1 (centres undefined) | 23 | – | – | 0 | 15 | 19 | 11 | – | – | 19 | 21 | – | – | – | – | – | – | – | – |
| COc1cc(OC)c(C2CCN(C)C2CO)c(O)c1-c1cc(-c2ccccc2C)[nH]n1 (centres undefined) | 18 | – | – | 0 | 11 | 14 | 13 | – | – | 16 | 17 | – | – | – | – | – | – | – | – |
| COc1ccccc1-c1cc(-c2c(OC)cc(OC)c(C3CCN(C)C3CO)c2O)n[nH]1 (centres undefined) | 15 | – | – | 0 | 13 | 17 | 10 | – | – | 21 | 29 | – | – | – | – | – | – | – | – |
| COc1ccc(-c2cc(-c3c(OC)cc(OC)c(C4CCN(C)C4CO)c3O)n[nH]2)c(OC)c1 (centres undefined) | 19 | 2.84 | 0.96 | 0 | 21 | 24 | 11 | 1.75 | 0.84 | 17 | 16 | – | – | – | – | – | – | – | – |
| COc1cc(OC)c(C2CCN(C)C2CO)c(O)c1-c1cc(-c2cccc(Cl)c2)[nH]n1 (centres undefined) | 55 | – | – | 11 | 59 | 61 | 35 | – | – | 63 | 67 | – | – | – | – | – | – | – | – |
| COc1cc(OC)c(C2CCN(C)C2CO)c(O)c1-c1cc(-c2cccc(Br)c2)[nH]n1 (centres undefined) | 61 | – | – | 13 | 65 | 52 | 43 | – | – | 59 | 58 | – | – | – | – | – | – | – | – |
| COc1cc(OC)c(C2CCN(C)C2CO)c(O)c1-c1cc(-c2ccc(C)cc2)[nH]n1 (centres undefined) | 13 | – | – | 0 | 17 | 21 | 10 | – | – | 19 | 11 | – | – | – | – | – | – | – | – |
| COc1cc(OC)c(C2CCN(C)C2CO)c(O)c1-c1cc(-c2ccc(F)cc2)[nH]n1 (centres undefined) | 16 | 19.6 | 12.6 | 11 | 19 | 26 | 28 | 15.5 | 11.2 | 21 | 15 | – | – | – | – | – | – | – | – |
| COc1ccc(-c2cc(-c3c(OC)cc(OC)c(C4CCN(C)C4CO)c3O)n[nH]2)cc1 (centres undefined) | 13 | – | – | 0 | 15 | 19 | 12 | – | – | 16 | 22 | – | – | – | – | – | – | – | – |
| COc1cc(OC)c(C2CCN(C)C2CO)c(O)c1-c1cc(-c2ccc(Cl)cc2)[nH]n1 (centres undefined) | 58 | – | – | 16 | 61 | 63 | 35 | – | – | 55 | 65 | – | – | – | – | – | – | – | – |
| COc1cc(OC)c(C2CCN(C)C2CO)c(O)c1-c1cc(-c2ccc(Br)cc2)[nH]n1 (centres undefined) | 61 | – | – | 17 | 63 | 57 | 31 | – | – | 49 | 59 | – | – | – | – | – | – | – | – |
| CN1CC[C@H](c2c(O)cc(O)c3c(=O)cc(-c4ccccc4Cl)oc23)[C@H](O)C1 [ALVOCIDIB] | – | – | – | – | – | – | – | – | – | – | – | 78 | 77 | 87 | 72 | 74 | – | – | – |
| C[C@@H]1C[C@H]2[C@@H]3CCC4=CC(=O)C=C[C@]4(C)[C@@]3(F)[C@@H](O)C[C@]2(C)[C@@]1(O)C(=O)CO [DEXAMETHASONE] | – | – | – | – | – | – | – | – | – | – | – | – | – | – | – | – | 71 | 85 | 0 |
